TAAR1 ag – agonists of human TAAR1; CHO RD-HGA16 TAAR1, Fluo-8 calcium fluorescence; vehicle wells 0%, saturating PEA agonist 100%; activation, % at 3 µM; 360,000 tested, 0.99% active; AID 624467;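 active = activation above the mean activation of all test compounds in the run plus 3 SD, cut at about 38% in these data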
Target sequence (Q96RJ0 whole entry, looked up): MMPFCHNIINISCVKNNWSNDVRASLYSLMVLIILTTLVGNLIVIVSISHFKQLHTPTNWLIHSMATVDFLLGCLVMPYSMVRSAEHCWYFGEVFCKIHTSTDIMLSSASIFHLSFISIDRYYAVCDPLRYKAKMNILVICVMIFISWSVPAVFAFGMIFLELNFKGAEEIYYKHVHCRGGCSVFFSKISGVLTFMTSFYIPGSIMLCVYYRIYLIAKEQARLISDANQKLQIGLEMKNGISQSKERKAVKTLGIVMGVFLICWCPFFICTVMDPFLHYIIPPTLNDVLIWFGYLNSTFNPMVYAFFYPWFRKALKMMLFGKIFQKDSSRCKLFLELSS
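Test system: RD-HGA16 (CHO) cells co-expressing Gα16 and hTAAR1 / Benchmarks: DMSO vehicle as 0%, PEA at EC100 as 100% / Repeats: no replicates (n 1) / Measure: % activation from peak over basal fluorescence ratio, DMSO-to-PEA scaled / Timing: 17-24 h plating, Fluo-8 75 min 37 °C, 30 min RT / Technique: kinetic Fluo-8 calcium fluorescence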
rCAG binder – r(CAG) repeat RNA binding; 370,000 tested, 1.3% active; inhibition, % at 3 µM; TO-PRO-1 dye displacement fluorescence;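 active = inhibition above the plate cutoff, the mean of all test compounds on that plate plus 3 SD, cut at about 35% in these data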;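 note: 0% = DMSO alone and 100% = 100 µM mitoxantrone as full dye displacement; higher means more dye released from RNA so lower well fluorescence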
HCV NS3 hel inh – blocks Hepatitis C virus NS3 helicase unwinding; NS3 helicase DNA unwinding, Cy5 molecular beacon fluorescence; 290,000 tested, 0.56% active; inhibition, % at 10.9 µM;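 active = inhibition above the mean of all tested compounds plus 3 SD, set per campaign, cut at about 35% in these data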;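 note: 0% = DMSO wells and 100% = thioflavine S control wells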
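Control set: DMSO versus 110 µM thioflavine S; Material: NS3 helicase fragment of HCV; Measured by: Cy5 fluorescence at 0 and 60 min, beacon hairpin quenching; Read-out basis: percent inhibition from t60/t0 fluorescence ratio; Times: reaction time 60 min, 25 °C; Repeats: single replicate; Compound dosing: single dose, 10.9 µM nominal final, DMSO 0.8% final.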
TAAR1 antagonist – human TAAR1 antagonism; CHO RD-HGA16 TAAR1, Fluo-8 calcium fluorescence, antagonist; inhibition, % at 3 µM; Q96RJ0; 360,000 tested, 1.5% active;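 active = inhibition above a per-plate cutoff, the mean inhibition of test compounds on that plate plus 3 SD, cut at about 49% in these data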;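 note: 0% = DMSO plus EC80 beta-PEA response and 100% = DMSO alone without agonist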
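Assay system: RD-HGA16 CHO cells with stable hTAAR1 and Gα16 / Reagent: EC80 β-phenethylamine stimulus / Doses: 3 µM, single point / Timing: dye loading 75 min at 37 °C, then 30 min room temperature / Measured by: Fluo-8 intracellular calcium dye fluorescence, real-time kinetic reads / Controls: vehicle wells and EC80 agonist wells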
core dimer inh – HCV core protein dimerization inhibition; TR-FRET GST/Flag-core106 dimerization, 1536-well; inhibition, % at 5 µM; 300,000 tested, 0.33% active;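 active = inhibition above the mean of all tested compounds plus 3 SD, set per screening campaign, cut at about 45% in these data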
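test system = GST/Flag-tagged HCV core106 proteins | probe or stimulus = Eu donor and XL665 acceptor anti-tag antibodies | times = compound-protein-antibody incubation 4 h at 22.5 °C | signal = TR-FRET, excitation 340 nm, emission 617 and 671 nm | measure = percent inhibition of core106 dimerization signal | controls = wells lacking GST-core106 and wells with excess unlabelled core106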
nonsel antag count – counter-screen for TAAR1 antagonists: nonselective antagonists. inhibition, % at 3 µM. AID 651780. counterscreen cell line, calcium fluorescence, antagonist mode. shares compounds with TAAR1 antagonist. 2,400 tested, 77% active; in the data active = inhibition above about 22%;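 note: CHO-Ga16 host cells stimulated with ATP at an EC80 level; 0% = agonist EC80 plus vehicle and 100% = vehicle without agonist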
TAAR1 ant conf – human TAAR1 antagonism, confirmed. shares compounds with TAAR1 antagonist. TAAR1-expressing cells, fluorescence antagonist read-out. inhibition, % at 3 µM. 2,400 tested, 40% active. AID 651785; in the data active = inhibition above about 49%;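 note: CHO-Ga16 host cells challenged with agonist PEA near its EC80; 0% = agonist at EC80 plus vehicle and 100% = vehicle with no agonist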
Ga16 nonsel ag – nonselective Ga16 agonist in TAAR1 antagonist counter-screen. shares compounds with TAAR1 antagonist. Ga16-expressing cells, calcium fluorescence, agonist counterscreen. AID 651953. activation, % at 3 µM. 2,400 tested, 18% active; in the data active = activation above about 12%;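 note: 0% = vehicle wells and 100% = saturating stimulus response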
TAAR1 ag count – TAAR1 agonism, antagonist counter-screen | shares compounds with TAAR1 antagonist | hTAAR1 cell line, fluorescence activation, agonist mode | activation, % at 3 µM | 2,400 tested, 2% active; in the data active = activation above about 37%;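 note: CHO cells stably expressing TAAR1 with calcium dye readout; 0% = DMSO vehicle and 100% = full agonist response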
An asterisk follows results filed as active. Most compounds without a hit are left out; they make up all but 3.7% or so of the library.

Screening CC(=O)Nc1ccc(OCCCN2CCC(C(O)(c3ccccc3)c3ccccc3)CC2)cc1 returned TAAR1 ag 3, rCAG binder -1 and TAAR1 antagonist 0.
COc1cccc([C@H]2NC(=O)C/C=C/[C@@H](C)[C@@H](c3cccc(OC)c3)NC(=O)C/C=C/[C@H]2C)c1 was read as rCAG binder 7.
Screening CCS(=O)(=O)N1N=C(c2cccs2)CC1c1cc2cc(C)ccc2nc1Cl (configuration not stated) returned TAAR1 ag 5, rCAG binder 7, HCV NS3 hel inh -6, TAAR1 antagonist 50*, core dimer inh 9, nonsel antag count 11, TAAR1 ant conf 19, Ga16 nonsel ag 10 and TAAR1 ag count 9.
O=C(CSCC(=O)N1CCCc2ccccc21)Nc1nc(-c2ccccc2)cs1 was read as TAAR1 ag 0, rCAG binder 5, HCV NS3 hel inh -16, TAAR1 antagonist 51*, core dimer inh 13, nonsel antag count 29*, TAAR1 ant conf 34, Ga16 nonsel ag 3 and TAAR1 ag count 3.
Screening CN1C(=O)c2cc(NC(=O)Cc3cccs3)ccc2OC[C@@H]2O[C@@H](CC(=O)N[C@H]3CCN(Cc4ccccc4)C3)CC[C@@H]21 returned rCAG binder 5.
`Cc1ccc2nc(-c3ccc(NC(=O)CSc4nc(N)cc(=O)[nH]4)cc3)sc2c1` gave TAAR1 ag 0, rCAG binder 5, HCV NS3 hel inh 18, TAAR1 antagonist 103*, core dimer inh 30, nonsel antag count 11, TAAR1 ant conf 0, Ga16 nonsel ag 2 and TAAR1 ag count 3.
`Cc1cccc(COCC(CC(C)C)N2CCN(C(=O)c3ccc(C(C)(C)C)cc3)CCC2=O)c1` (configuration not stated) gave TAAR1 ag 10, rCAG binder -9, HCV NS3 hel inh -8, TAAR1 antagonist 71*, core dimer inh 8, nonsel antag count 32*, TAAR1 ant conf 57*, Ga16 nonsel ag 7 and TAAR1 ag count 17.
For C[C@@H]1CNC(=O)c2c(C(=O)N(C)Cc3ccccc3)ncn21 the results were TAAR1 ag 4, rCAG binder 0 and TAAR1 antagonist -10.
COc1ccc(C2=NOC(Cn3nc(C(=O)NCC4CC4)cc3-c3ccccc3)C2)cc1 (configuration not stated) was read as TAAR1 ag 14, rCAG binder -4, TAAR1 antagonist 72*, core dimer inh 5, nonsel antag count 34*, TAAR1 ant conf 49*, Ga16 nonsel ag 6 and TAAR1 ag count 5.
Screening COc1ccc(C(=O)N2CCOC2CNC(=O)C(=O)NCc2ccc(Cl)cc2)cc1 (configuration not stated) returned TAAR1 ag 1, rCAG binder -1, HCV NS3 hel inh 0, TAAR1 antagonist 8 and core dimer inh 4.
Screening C[C@H]1CN(c2ccc(N3CCNC[C@@H]3C)cc2C#N)CCN1Cc1ccccc1 returned TAAR1 ag 11, rCAG binder 5 and TAAR1 antagonist -11.
`CCOc1ccc(OCC)c(NC(=O)Nc2ccc3c(c2)N(C)C(=O)CS3)c1` gave TAAR1 ag 4, rCAG binder 11, HCV NS3 hel inh -3, TAAR1 antagonist 56*, core dimer inh 15, nonsel antag count 22*, TAAR1 ant conf 28, Ga16 nonsel ag 5 and TAAR1 ag count 0.
`O=C(CCS(=O)(=O)c1ccc(Cl)cc1)NCCN1C(=O)S/C(=C\c2ccccc2F)C1=O` gave TAAR1 ag 14, rCAG binder 2, HCV NS3 hel inh -14, TAAR1 antagonist 71*, core dimer inh 6, nonsel antag count 38*, TAAR1 ant conf 38, Ga16 nonsel ag 11 and TAAR1 ag count 7.
For Cc1ccc(-c2[nH]ncc2/C=N/n2c(C)nc3ccccc3c2=O)cc1 the results were TAAR1 ag 11, rCAG binder 0, HCV NS3 hel inh -10, TAAR1 antagonist 50*, core dimer inh 6, nonsel antag count 23*, TAAR1 ant conf 40, Ga16 nonsel ag 7 and TAAR1 ag count 8.
CCOC(=O)c1[nH]c2ccc(OC)cc2c1NC(=O)CN1CCc2ccccc2C1 was read as TAAR1 ag 17, rCAG binder -4, HCV NS3 hel inh -7, TAAR1 antagonist 60*, core dimer inh 4, nonsel antag count 23*, TAAR1 ant conf 51*, Ga16 nonsel ag 11 and TAAR1 ag count 23.
`COc1cccc(-c2c(C(=O)N/N=C/c3ccncc3)nnn2-c2nonc2N)c1` gave TAAR1 ag 16, rCAG binder 0, HCV NS3 hel inh -8, TAAR1 antagonist 3 and core dimer inh 3.
O=C1ON=C(c2ccccc2)/C1=C/c1ccc(-c2ccccc2[N+](=O)[O-])o1 was read as TAAR1 ag 20, rCAG binder 25, HCV NS3 hel inh 18, TAAR1 antagonist 57*, core dimer inh 21, nonsel antag count 66*, TAAR1 ant conf 63*, Ga16 nonsel ag 19* and TAAR1 ag count 18.
Screening CN(C)CCCN(C(=O)c1ccc(S(=O)(=O)N2CCOCC2)cc1)c1nc2ccc(F)cc2s1 returned TAAR1 ag 8, rCAG binder -8, HCV NS3 hel inh -40, TAAR1 antagonist 14 and core dimer inh 1.
For Cc1ccc(-n2c(C)cc(/C=N/NC(=O)CC3(C)OCCO3)c2C)cc1 the results were TAAR1 ag 9, rCAG binder -3, HCV NS3 hel inh 4, TAAR1 antagonist 4 and core dimer inh -3.
Screening C#CCNC(=O)C[C@H]1C(=O)N(CCCOC)C2=CCCCC[C@]21C(=O)OC returned rCAG binder 4.
For CN(c1ccc(OCC(=O)OCC(=O)c2c(N)n(C)c(=O)n(C)c2=O)cc1)S(=O)(=O)c1ccc2ccccc2c1 the results were TAAR1 ag 15, rCAG binder 14, HCV NS3 hel inh -16, TAAR1 antagonist 77*, core dimer inh 24, nonsel antag count 35*, TAAR1 ant conf 56*, Ga16 nonsel ag 9 and TAAR1 ag count 10.
O=C(Nc1ccc(Cl)c(S(=O)(=O)N2CCOCC2)c1)c1ccc2c(c1)OCO2 was read as TAAR1 ag 17, rCAG binder 4, TAAR1 antagonist 66*, nonsel antag count 32*, TAAR1 ant conf 46, Ga16 nonsel ag 15* and TAAR1 ag count 12.
